Assays:
[1] = biological target: cGMP-dependent 3',5'-cyclic phosphodiesterase (Homo sapiens, UniProt O00408); experiment: Inhibitory activity against PDE2 by scintillation proximity assay
Procedure, shortened: (§1)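 Phosphodiesterase inhibition run as a scintillation proximity assay, with enzyme at a concentration in the linear range. Final substrate was 1 µM, below one-third of the enzyme K_M, so that IC50 approximates Ki. Values are means of n experiments with standard deviation.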

[2] = biological target: 3',5'-cyclic-AMP phosphodiesterase 4A (Homo sapiens, UniProt P27815); experiment: Inhibitory activity against PDE4A by scintillation proximity assay; procedure, shortened: as §1
[3] = biological target: 3',5'-cyclic-AMP phosphodiesterase 4B (Homo sapiens, UniProt Q07343); experiment: Inhibitory activity against PDE4B by scintillation proximity assay; procedure, shortened: as §1
[4] = biological target: cGMP-specific 3',5'-cyclic phosphodiesterase (Homo sapiens, UniProt O76074); experiment: Inhibitory activity against PDE5 by scintillation proximity assay
Procedure, shortened: (§2)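 Scintillation proximity assay for phosphodiesterase inhibition. Enzyme is used at a concentration within the linear range, and its KM was measured. Final substrate concentration is 1 µM, below one-third of KM, so IC50 approximates Ki. Results are means of n experiments with standard deviation.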

[5] = biological target: High affinity cAMP-specific and IBMX-insensitive 3',5'-cyclic phosphodiesterase 8A (Homo sapiens, UniProt O60658); experiment: Inhibitory activity against PDE8A by scintillation proximity assay; procedure, shortened: as §2
[6] = biological target: Adenosine receptor A1 (Homo sapiens) (UniProt P30542); experiment: Percentage binding to adenosine A1 receptor at 10 uM
[7] = biological target: Rho-associated protein kinase 2 (Homo sapiens) (UniProt O75116); experiment: Inhibition of ROCK2 at 10 uM
[8] = biological target: Serine/threonine-protein kinase Chk1 (Homo sapiens) (UniProt O14757); experiment: Inhibition of CHK1 at 10 uM
[9] = biological target: Type-2 angiotensin II receptor (Homo sapiens) (UniProt P50052); experiment: Percentage binding to angiotensin II type 2 receptor at 10 uM
[10] = biological target: D(3) dopamine receptor (Homo sapiens) (UniProt P35462); experiment: Percentage binding to dopamine D3 at 10 uM
[11] = biological target: D(4) dopamine receptor (Homo sapiens) (UniProt P21917); experiment: Percentage binding to dopamine D4 at 10 uM
[12] = biological target: Glutamate receptor ionotropic kainate (Homo sapiens) (UniProt P39086+Q16478+Q16099+Q13002+Q13003); experiment: Percentage binding to kainate receptor at 10 uM; format: protein-complex assay
[13] = biological target: Histamine H1 receptor (Homo sapiens) (UniProt P35367); experiment: Percentage binding to histamine H1 at 10 uM
[14] = biological target: Histamine H2 receptor (Homo sapiens) (UniProt P25021); experiment: Percentage binding to histamine H2 at 10 uM
[15] = biological target: Histamine H3 receptor (Homo sapiens) (UniProt Q9Y5N1); experiment: Percentage binding to histamine H3 at 10 uM
[16] = biological target: Muscarinic acetylcholine receptor M3 (Homo sapiens) (UniProt P20309); experiment: Percentage binding to muscarinic M3 at 10 uM
[17] = biological target: Muscarinic acetylcholine receptor M4 (Homo sapiens) (UniProt P08173); experiment: Percentage binding to muscarinic M4 at 10 uM
[18] = Percentage binding to neuronal NACHR at 10 uM
Procedure, shortened: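 Single-concentration screen within a panel of 54 receptors and ion channels, measuring binding or interaction at each target.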

[19] = biological target: 5-hydroxytryptamine receptor 4 (Homo sapiens) (UniProt Q13639); experiment: Percentage binding to serotonin 5HT4 at 10 uM
[20] = biological target: 5-hydroxytryptamine receptor 7 (Homo sapiens) (UniProt P34969); experiment: Percentage binding to serotonin 5HT7 at 10 uM
[21] = biological target: Sodium-dependent serotonin transporter (Homo sapiens) (UniProt P31645); experiment: Activity against serotonin uptake at 10 uM
[22] = biological target: Glucocorticoid receptor (Homo sapiens) (UniProt P04150); experiment: Percentage binding to glucocorticord receptor at 10 uM
[23] = biological target: Vasopressin V1 receptor (Homo sapiens) (UniProt P37288+P47901); experiment: Percentage binding to vasopressin V1 at 10 uM; format: protein assay
[24] = biological target: Cyclooxygenase (Homo sapiens) (UniProt P35354+P23219); experiment: Inhibition of COX at 10 uM; format: protein assay
[25] = biological target: Dual specificity mitogen-activated protein kinase kinase 1 (Homo sapiens) (UniProt Q02750); experiment: Inhibition of MKK1 at 10 uM
[26] = biological target: Mitogen-activated protein kinase 1 (Homo sapiens) (UniProt P28482); experiment: Inhibition of MAPK2 at 10 uM
[27] = biological target: Mitogen-activated protein kinase 8 (Homo sapiens) (UniProt P45983); experiment: Inhibition of JNK1a1 at 10 uM
[28] = biological target: Mitogen-activated protein kinase 11 (Homo sapiens) (UniProt Q15759); experiment: Inhibition of SAPK2b at 10 uM
[29] = biological target: Mitogen-activated protein kinase 13 (Homo sapiens) (UniProt O15264); experiment: Inhibition of SAPK4 at 10 uM
[30] = biological target: Ribosomal protein S6 kinase alpha-1 (Homo sapiens) (UniProt Q15418); experiment: Inhibition of RSK1 at 10 uM
[31] = biological target: MAP kinase-activated protein kinase 2 (Homo sapiens) (UniProt P49137); experiment: Inhibition of MAPKAPK2 at 10 uM
[32] = biological target: Ribosomal protein S6 kinase alpha-5 (Homo sapiens) (UniProt O75582); experiment: Inhibition of MSK1 at 10 uM
[33] = biological target: MAP kinase-activated protein kinase 5 (Homo sapiens) (UniProt Q8IW41); experiment: Inhibition of PRAK at 10 uM
[34] = biological target: cAMP-dependent protein kinase (PKA) (Homo sapiens) (UniProt P22694+P17612+P22612); experiment: Inhibition of PKA at 10 uM; format: protein assay
[35] = biological target: RAC-alpha serine/threonine-protein kinase (Homo sapiens) (UniProt P31749); experiment: Inhibition of PKBalpha at 10 uM
[36] = biological target: Cyclin-dependent kinase 2 (Homo sapiens) (UniProt P24941); experiment: Inhibition of CDK2 at 10 uM
[37] = biological target: Serine/threonine-protein kinase Nek2 (Homo sapiens) (UniProt P51955); experiment: Inhibition of NEK2 at 10 uM
[38] = biological target: Voltage-gated L-type calcium channel (Homo sapiens, UniProt Q13936+Q13698+Q01668+O60840); experiment: Percentage binding to Ca2+ channel L at 10 uM; format: protein assay
[39] = Half life in rat liver microsome; format: ADME; details: liver microsomes
[40] = Tmax in rat; format: ADME, organism-based; details: Sprague-Dawley, in vivo
[41] = Cmax in rat; format: ADME, organism-based; details: Sprague-Dawley, in vivo
Procedure, shortened: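 Sprague–Dawley rats were dosed intravenously at 1 mg/kg in EtOH:PEG 400:H2O (1:4:5) and orally at 30 mg/kg in 0.5% methylcellulose.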

[42] = Oral bioavailability in rat; format: ADME, organism-based; details: Sprague-Dawley, in vivo
Procedure, shortened: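 Sprague–Dawley rats were dosed intravenously at 1 mg/kg in EtOH:PEG 400:H2O (1:4:5) and orally at 30 mg/kg in 0.5% methylcellulose. Plasma was sampled at 0.083, 0.25, 0.5, 1, 2, 4, 6 and 8 h after dosing and analysed.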

Chain of Rho-associated protein kinase 2 (Homo sapiens) (O75116 whole entry, looked up): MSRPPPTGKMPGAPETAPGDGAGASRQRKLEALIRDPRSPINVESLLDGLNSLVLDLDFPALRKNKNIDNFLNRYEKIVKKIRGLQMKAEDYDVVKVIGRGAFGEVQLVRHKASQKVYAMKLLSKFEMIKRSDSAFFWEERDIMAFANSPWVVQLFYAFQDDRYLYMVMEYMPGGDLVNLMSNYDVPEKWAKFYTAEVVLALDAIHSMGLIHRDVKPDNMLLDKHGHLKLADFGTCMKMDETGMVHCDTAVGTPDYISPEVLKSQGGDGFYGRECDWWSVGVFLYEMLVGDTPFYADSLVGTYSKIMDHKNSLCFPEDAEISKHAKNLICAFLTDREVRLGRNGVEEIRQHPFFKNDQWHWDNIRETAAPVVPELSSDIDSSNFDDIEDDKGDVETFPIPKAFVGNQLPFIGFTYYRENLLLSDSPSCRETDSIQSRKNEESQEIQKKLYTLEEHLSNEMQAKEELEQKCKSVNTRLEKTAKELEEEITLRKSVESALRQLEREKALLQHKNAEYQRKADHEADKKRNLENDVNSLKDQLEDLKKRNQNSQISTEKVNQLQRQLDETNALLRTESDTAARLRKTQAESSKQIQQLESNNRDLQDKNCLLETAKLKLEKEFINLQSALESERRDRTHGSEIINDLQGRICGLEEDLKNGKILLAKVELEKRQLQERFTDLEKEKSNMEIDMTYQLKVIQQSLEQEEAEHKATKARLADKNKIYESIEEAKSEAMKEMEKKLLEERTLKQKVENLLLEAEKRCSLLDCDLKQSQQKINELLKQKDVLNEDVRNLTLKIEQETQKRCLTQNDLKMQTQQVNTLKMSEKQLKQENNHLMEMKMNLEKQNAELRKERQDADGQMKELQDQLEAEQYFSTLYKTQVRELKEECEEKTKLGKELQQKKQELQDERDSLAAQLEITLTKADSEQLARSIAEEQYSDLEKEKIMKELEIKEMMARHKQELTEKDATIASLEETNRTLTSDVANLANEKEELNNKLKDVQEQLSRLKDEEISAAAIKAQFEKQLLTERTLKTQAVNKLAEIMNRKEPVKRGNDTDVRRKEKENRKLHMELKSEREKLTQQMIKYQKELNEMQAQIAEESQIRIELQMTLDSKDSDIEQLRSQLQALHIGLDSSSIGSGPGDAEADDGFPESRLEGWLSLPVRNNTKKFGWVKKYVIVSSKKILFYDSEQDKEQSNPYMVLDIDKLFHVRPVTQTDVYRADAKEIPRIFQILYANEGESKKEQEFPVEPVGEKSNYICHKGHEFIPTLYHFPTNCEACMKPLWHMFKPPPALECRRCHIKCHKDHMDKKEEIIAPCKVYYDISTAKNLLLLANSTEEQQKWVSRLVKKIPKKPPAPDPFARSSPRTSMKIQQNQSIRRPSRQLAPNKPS
Chain of Muscarinic acetylcholine receptor M3 (Homo sapiens) (P20309 whole entry, looked up): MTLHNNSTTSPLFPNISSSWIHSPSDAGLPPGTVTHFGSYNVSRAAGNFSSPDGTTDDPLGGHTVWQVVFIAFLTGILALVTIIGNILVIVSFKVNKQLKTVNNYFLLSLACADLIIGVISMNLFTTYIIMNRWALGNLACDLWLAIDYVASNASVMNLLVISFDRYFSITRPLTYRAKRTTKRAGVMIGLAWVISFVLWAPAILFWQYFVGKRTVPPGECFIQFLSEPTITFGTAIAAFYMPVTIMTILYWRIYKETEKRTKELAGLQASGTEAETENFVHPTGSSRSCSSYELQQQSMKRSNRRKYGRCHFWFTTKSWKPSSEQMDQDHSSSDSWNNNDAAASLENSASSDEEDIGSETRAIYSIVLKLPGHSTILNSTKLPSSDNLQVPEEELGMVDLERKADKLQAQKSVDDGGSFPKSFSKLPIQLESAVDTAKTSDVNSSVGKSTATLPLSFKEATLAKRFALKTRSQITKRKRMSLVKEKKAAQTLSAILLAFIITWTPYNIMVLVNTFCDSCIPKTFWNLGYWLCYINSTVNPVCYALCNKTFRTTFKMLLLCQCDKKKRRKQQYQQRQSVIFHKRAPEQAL
Chain of Vasopressin V1 receptor (Homo sapiens) (P37288 whole entry, looked up): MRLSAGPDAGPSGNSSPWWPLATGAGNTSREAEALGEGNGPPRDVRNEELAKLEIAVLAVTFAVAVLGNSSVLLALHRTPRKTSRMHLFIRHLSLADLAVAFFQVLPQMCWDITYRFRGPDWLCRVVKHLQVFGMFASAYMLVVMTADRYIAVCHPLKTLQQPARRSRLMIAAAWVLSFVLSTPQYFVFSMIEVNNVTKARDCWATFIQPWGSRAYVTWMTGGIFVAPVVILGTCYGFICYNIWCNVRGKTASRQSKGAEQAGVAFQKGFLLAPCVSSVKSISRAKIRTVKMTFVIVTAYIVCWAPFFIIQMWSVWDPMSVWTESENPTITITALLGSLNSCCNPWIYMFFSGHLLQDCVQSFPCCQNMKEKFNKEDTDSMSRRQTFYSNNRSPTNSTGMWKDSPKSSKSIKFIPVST
Chain of Vasopressin V1 receptor (Homo sapiens) (P47901 whole entry, looked up): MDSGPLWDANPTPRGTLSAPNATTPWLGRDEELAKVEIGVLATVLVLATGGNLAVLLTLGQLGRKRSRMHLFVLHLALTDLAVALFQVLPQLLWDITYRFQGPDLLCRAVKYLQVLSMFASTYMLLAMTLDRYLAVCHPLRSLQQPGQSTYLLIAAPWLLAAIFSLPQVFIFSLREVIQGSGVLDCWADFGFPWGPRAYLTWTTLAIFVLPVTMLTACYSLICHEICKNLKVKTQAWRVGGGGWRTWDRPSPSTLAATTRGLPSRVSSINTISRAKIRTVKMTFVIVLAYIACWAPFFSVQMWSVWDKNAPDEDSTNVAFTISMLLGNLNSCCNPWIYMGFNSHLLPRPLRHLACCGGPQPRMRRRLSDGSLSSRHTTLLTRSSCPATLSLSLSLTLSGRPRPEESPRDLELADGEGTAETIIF
Chain of Serine/threonine-protein kinase Nek2 (Homo sapiens) (P51955 whole entry): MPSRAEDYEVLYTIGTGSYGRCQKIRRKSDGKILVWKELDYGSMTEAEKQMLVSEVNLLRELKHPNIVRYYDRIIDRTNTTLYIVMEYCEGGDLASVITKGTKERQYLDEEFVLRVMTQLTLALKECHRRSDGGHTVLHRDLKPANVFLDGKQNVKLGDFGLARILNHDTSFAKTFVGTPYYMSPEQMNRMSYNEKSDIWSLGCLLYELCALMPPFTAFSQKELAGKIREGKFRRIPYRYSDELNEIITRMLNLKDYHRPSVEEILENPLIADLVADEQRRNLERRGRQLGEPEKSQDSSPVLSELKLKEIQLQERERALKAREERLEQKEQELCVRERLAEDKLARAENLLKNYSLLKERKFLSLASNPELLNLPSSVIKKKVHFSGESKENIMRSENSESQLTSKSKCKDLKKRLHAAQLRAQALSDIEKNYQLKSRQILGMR
Chain of Mitogen-activated protein kinase 11 (Homo sapiens) (Q15759 whole entry): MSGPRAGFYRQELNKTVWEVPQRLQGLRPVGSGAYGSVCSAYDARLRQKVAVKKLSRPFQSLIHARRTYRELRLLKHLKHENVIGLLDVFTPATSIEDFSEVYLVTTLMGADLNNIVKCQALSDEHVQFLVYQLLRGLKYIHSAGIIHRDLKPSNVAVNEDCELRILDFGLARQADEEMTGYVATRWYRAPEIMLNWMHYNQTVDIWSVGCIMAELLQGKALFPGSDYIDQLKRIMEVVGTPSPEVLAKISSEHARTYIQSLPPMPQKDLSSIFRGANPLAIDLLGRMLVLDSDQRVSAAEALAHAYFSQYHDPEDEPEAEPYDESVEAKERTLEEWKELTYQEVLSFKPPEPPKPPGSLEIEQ
Chain of Type-2 angiotensin II receptor (Homo sapiens) (P50052 whole entry): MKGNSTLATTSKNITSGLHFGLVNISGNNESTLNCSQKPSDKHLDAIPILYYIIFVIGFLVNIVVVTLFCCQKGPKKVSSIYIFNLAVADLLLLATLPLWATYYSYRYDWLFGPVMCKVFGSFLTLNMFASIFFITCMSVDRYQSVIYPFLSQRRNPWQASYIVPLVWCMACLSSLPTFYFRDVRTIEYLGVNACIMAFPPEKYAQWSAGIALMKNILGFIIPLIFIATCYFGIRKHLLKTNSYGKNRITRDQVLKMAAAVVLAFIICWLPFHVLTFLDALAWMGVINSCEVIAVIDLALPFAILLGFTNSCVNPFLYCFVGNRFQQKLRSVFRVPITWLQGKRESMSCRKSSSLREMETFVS
Chain of 3',5'-cyclic-AMP phosphodiesterase 4B (Q07343 whole entry): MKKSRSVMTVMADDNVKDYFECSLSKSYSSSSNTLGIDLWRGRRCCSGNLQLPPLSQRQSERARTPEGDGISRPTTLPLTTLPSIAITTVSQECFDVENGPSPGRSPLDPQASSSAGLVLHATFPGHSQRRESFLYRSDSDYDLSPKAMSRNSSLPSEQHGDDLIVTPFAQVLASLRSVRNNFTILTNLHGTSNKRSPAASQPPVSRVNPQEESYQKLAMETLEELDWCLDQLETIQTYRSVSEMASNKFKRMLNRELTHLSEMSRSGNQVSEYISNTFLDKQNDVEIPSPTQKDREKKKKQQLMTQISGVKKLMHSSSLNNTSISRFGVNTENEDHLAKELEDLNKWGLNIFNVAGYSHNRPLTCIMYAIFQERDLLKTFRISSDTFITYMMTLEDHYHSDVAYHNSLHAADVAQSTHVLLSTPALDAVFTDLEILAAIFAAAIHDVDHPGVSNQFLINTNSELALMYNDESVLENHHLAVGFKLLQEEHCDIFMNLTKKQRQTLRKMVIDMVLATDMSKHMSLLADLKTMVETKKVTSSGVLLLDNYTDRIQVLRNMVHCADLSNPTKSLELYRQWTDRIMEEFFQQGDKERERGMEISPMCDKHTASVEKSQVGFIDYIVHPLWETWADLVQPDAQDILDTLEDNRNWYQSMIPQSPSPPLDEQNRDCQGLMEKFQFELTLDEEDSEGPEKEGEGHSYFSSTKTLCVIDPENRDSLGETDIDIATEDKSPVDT

IC50 [1]: 0.04 µM | IC50 [2]: > 16 µM | IC50 [3]: > 16 µM | IC50 [4]: > 16 µM | IC50 [5]: > 16 µM | Activity [6]: 16% | inhibition [7]: 20% | inhibition [8]: 0% | Activity [9]: 4% | Activity [10]: 0% | Activity [11]: 0% | Activity [12]: 0% | Activity [13]: 7% | Activity [14]: 0% | Activity [15]: 0% | Activity [16]: 0% | Activity [17]: 1% | Activity [18]: 7% | Activity [19]: 0% | Activity [20]: 0% | Activity [21]: 0% | Activity [22]: 0% | Activity [23]: 5% | inhibition [24]: 0% | inhibition [25]: 0% | inhibition [26]: 12% | inhibition [27]: 0% | inhibition [28]: 5% | inhibition [29]: 13% | inhibition [30]: 1% | inhibition [31]: 8% | inhibition [32]: 6% | inhibition [33]: 28% | inhibition [34]: 16% | inhibition [35]: 14% | inhibition [36]: 2% | inhibition [37]: 0% | Activity [38]: 0% | half-life [39]: 1.38 h | Tmax [40]: 0.8 h | Cmax [41]: 8.3 µg/mL | bioavailability [42]: 41%
SMILES: CN1C(=O)C(C(=O)Nc2nncs2)c2cc3occc3cc21 (configuration not stated)
